Bioassay records: PubChem BioAssay, several laboratories
Only some compounds are listed: those with a hit (about 5.2% of all), similar ones and a draw of the others.
M18AAP inhibitor: PfM18AAP enzyme inhibition | recombinant PfM18AAP, H-Glu-NHMec fluorogenic cleavage | inhibition, % at 7.35 µM | 1.2% of 290,000 active | AID 1822;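 active = inhibition above the campaign mean inhibition over all tested compounds plus 3 SD, cut at about 28% in these data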;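 also: 0% = plate median of test compound wells and 100% = 2 mM ZnCl2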
NS3 helicase inh: inhibitors of Hepatitis C virus NS3 helicase | NS3 helicase DNA unwinding, Cy5 molecular beacon fluorescence | inhibition, % at 10.9 µM | 0.56% of 290,000 active | AID 1800;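 active = inhibition above the mean of all tested compounds plus 3 SD, set per campaign, cut at about 35% in these data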;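 also: 0% = DMSO wells and 100% = thioflavine S control wells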
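System: Hepatitis C virus NS3 helicase domain fragment enzyme | Reagent: Annealed dual-labelled DNA beacon duplex, ATP-started | Compound dosing: 10.9 µM single point, 0.8% DMSO | Incubation: 1 h reaction at 25 °C, ATP-initiated | Technique: Cy5 fluorescence | Evaluation: Percent inhibition from t60/t0 fluorescence ratio | Benchmarks: Low DMSO, high thioflavine S at 110 µM | Replication: Singlicate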
core dimer inh: HCV core protein dimerization inhibition; TR-FRET GST/Flag-core106 dimerization, 1536-well; inhibition, % at 5 µM; 0.33% of 300,000 active;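 active = inhibition above the mean of all tested compounds plus 3 SD, set per screening campaign, cut at about 45% in these data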
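Assay system – GST-tagged and Flag-tagged HCV core protein residues 1-106 · Quantity – core106 proteins, GST 13.5 nM and Flag 17 nM · Benchmarks – unlabelled core106 and no-GST-core106 wells · Read-out basis – percent inhibition of core106 dimerization signal · Detection – time-resolved FRET, ex 340 nm, em 617 and 671 nm · Schedule – 4 h at 22.5 °C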
EBNA-1 inhibitor: blocks EBNA-1 binding to DNA. inhibition, % at 14.8 µM. AID 1950. EBNA-1 DNA binding, fluorescence polarization. 0.34% of 300,000 active; in the data active = inhibition above about 28%
ZTA counter: ZTA (EBV) inhibition in EBNA-1 counter-screen; ZTA-DNA binding, fluorescence polarization; 0.15% of 320,000 active; AID 2234; inhibition, % at 11 µM; in the data active = inhibition above about 33%
Target sequence (P03206 whole entry, looked up): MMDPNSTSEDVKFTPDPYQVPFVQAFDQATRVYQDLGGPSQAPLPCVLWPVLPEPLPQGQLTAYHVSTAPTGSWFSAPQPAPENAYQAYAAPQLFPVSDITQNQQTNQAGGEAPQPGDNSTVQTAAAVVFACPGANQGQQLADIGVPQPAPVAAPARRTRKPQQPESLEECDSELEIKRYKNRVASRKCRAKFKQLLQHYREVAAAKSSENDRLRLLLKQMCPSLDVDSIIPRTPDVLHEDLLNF
ALR H2O2 inh: human ALR oxidase inhibition via reduced H2O2. P55789. purified ALR, DTT oxidation, H2O2 HRP-luminol luminescence. inhibition, % (test concentration not listed). 3.8% of 290,000 active. AID 485317;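 active = mean replicate inhibition above about 79%, with every replicate also reaching it, limit read from the data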
Target sequence (P55789 whole entry, looked up): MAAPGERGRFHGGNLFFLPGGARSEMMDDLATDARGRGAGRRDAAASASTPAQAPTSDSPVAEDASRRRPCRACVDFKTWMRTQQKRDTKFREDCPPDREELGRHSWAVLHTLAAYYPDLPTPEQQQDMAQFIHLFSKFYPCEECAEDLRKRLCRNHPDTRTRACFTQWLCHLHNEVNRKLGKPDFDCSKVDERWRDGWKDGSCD
NS3 helicase cf: confirmation of Hepatitis C virus NS3 helicase inhibitors; shares compounds with NS3 helicase inh; NS3 helicase DNA unwinding, Cy5 molecular beacon fluorescence; inhibition, % at 10.9 µM; 31% of 1,600 active;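 active = inhibition above the mean of all tested compounds plus 3 SD, cutoff set per campaign, cut at about 36% in these data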
DNA FID counter: counter-screen for HCV NS3 helicase inhibitors: DNA intercalator displacement | 4% of 1,600 active | inhibition, % at 7.9 µM | DNA fluorescent intercalator displacement, fluorescence | shares compounds with NS3 helicase inh; in the data active = inhibition above about 37%;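 also: 0% = vehicle and 100% = reference compound; higher means more displacement of ethidium bromide from the DNA hairpin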
FID counter DR: DNA intercalator displacement in dose response; shares compounds with NS3 helicase inh; fluorescent intercalator displacement from DNA, fluorescence; 120 tested, under 10 active; IC50, µM; call rule not given here
Active calls of the source: *; ? = inconclusive; · = no result given; + = active, no number.

SMILES	M18AAP inhibitor	NS3 helicase inh	core dimer inh	EBNA-1 inhibitor	ZTA counter	ALR H2O2 inh	NS3 helicase cf	DNA FID counter	others
CCCn1cnc2cc(NCc3ccccn3)ccc21	·	·	-3	6	8	·	·	·
COc1cccc(-n2c(N)c(C(=O)Nc3c(C)n(C)n(-c4ccccc4)c3=O)c3nc4ccccc4nc32)c1	-8	38*	19	-1	-1	-8	7	-55
CCn1nnc2cc(C(=O)Nc3cc(OC)cc(OC)c3)ccc21	·	·	-3	5	-17	·	·	·
CC(C)c1ccc(SCc2noc(C(=O)NCC3CCCO3)c2C(=O)O)cc1 (centres undefined)	4	41*	-7	5	-5	97*	36	-19
COC(=O)c1ccc(N2CCN(C)CC2)c(NC(=O)c2ccc(-c3ccc(Cl)cc3)o2)c1	1	-2	0	10	-1	-1	·	·
Cc1ccc(NC(=O)CN2CCN(C)CC2)cc1Br	5	4	·	·	·	·	·	·
Cc1cc(/C=C2\Cc3ccccc3C2=O)c(C)n1-c1ccccc1	10	39*	34	8	0	1	-17	-20
O=C(CC(=O)Nc1cccc(F)c1)Nc1cccc(F)c1	2	1	5	-1	3	-6	·	·
CCOc1ccc(N2C(=O)CC(Sc3ccccc3C(=O)O)C2=O)c([N+](=O)[O-])c1 (centres undefined)	-12	18	4	-1	0	11	·	·
CC(C)NC(=O)CSc1nc(N)c(NC(=O)c2ccccc2F)c(=O)[nH]1	4	65*	-9	1	4	-46	-3	-2
Cc1ccc(NC(=O)CN(C)C(=O)CSc2nnc(N)s2)cc1	·	·	·	·	6	-3	·	·
COC1=CC(=Cc2c(N)n3nc(CC(=O)N4CCCCC4)sc3nc2=O)C=C(OC)C1=O	19	15	-12	-10	5	5	·	·
O=C1/C(=C\c2ccco2)SC(=S)N1C1CCCCC1	24	39*	12	2	-10	47	51*	18
O=C(CSc1ccccc1)Nc1ccc2c(c1)OCCO2	-2	1	-4	-3	-4	-6	·	·
COc1ccc(O)c(/C=N/NC(=S)NCCc2ccccc2)c1	24	29	-2	1	-4	31	·	·
COc1ccc(-n2nc3ccc(N)cc3n2)cc1Cl	22	37*	15	1	-16	?	-5	23
Cc1nn(CC(=O)NCCc2cccs2)c(=O)c2nn(-c3ccccc3)c(C)c12	7	49*	28	-4	-6	0	-10	-25
Cc1cccc(-n2c(O)c(C=Nc3cc(O)ccc3C)c3ccccc3c2=O)n1	12	5	-3	-1	12	·	·	·
COc1ccccc1/C=C\C(=O)NCC(=O)N/N=C(/C)c1cccc([N+](=O)[O-])c1	3	-9	2	1	6	-17	·	·
COc1ccc(-n2c(SCC(=O)Nc3ccc(C(=O)O)cc3)nnc2-c2cccs2)cc1	0	64*	5	-2	-7	0	-5	-24
N#CC(C(=O)Nc1cccc(Cl)c1)=C1Nc2ccccc2N1	2	-8	-2	18	11	0	·	·
O=C(NC(=S)N1CCN(c2nc(-c3ccccc3)cs2)CC1)c1cncc(Br)c1	5	4	22	-9	1	1	·	·
CN(C)c1ccc(N/C=C/C(=O)C(C)(C)C)cc1	22	48*	-22	+	+	99*	19	26
CCCC(=O)Nc1cccc(NC(=O)c2ccc([N+](=O)[O-])cc2Cl)c1	0	53*	-3	-4	-13	-139	-3	11
Cc1c(Cl)c(C(F)F)nn1CC(=O)NC1C(=O)N2C(C(=O)O)=C(CSc3nnnn3C)CSC12 (centres undefined)	20	38*	·	·	·	·	32	-2
SMILES	M18AAP inhibitor	NS3 helicase inh	core dimer inh	EBNA-1 inhibitor	ZTA counter	ALR H2O2 inh	NS3 helicase cf	DNA FID counter	others
Cc1ccc(C(=O)C2=C(O)C(=O)N(Cc3cccnc3)C2c2ccc(Br)cc2)o1 (centres undefined)	11	40*	-2	2	-5	5	-20	-43
Cc1nn(Cc2ccc(Cl)cc2)c(C)c1NC(=O)c1cc(-c2ccco2)on1	-18	-4	8	-10	-4	-2	·	·
COC(=O)CSc1ncccc1-c1nc2ccccc2[nH]1	-2	1	-1	-3	11	-5	·	·
CC(C)OC(=O)c1cc2c(ccn2C)n1CC(=O)N(Cc1ccccc1)c1ccc(F)cc1	-1	38*	9	3	20	-4	-12	-38
CC(C)(C)c1ccc(C2C(C(=O)c3ccco3)=C(O)C(=O)N2CC2CCCO2)cc1 (centres undefined)	7	37*	9	-4	8	·	10	-13
COc1cc(CNn2cn[nH]c2=S)cc(Cl)c1OCc1ccccc1	5	5	3	-8	-8	34	·	·
CCOC(=O)c1sc(N)c(C(=O)OCC)c1C	-6	1	5	10	-2	2	·	·
COc1ccc(S(=O)(=O)N2CCOCC2)cc1C(=O)NC1CCCCCC1	·	·	·	·	-7	·	·	·
COc1ccc2c(c1)OC[C@H]1[C@H]2N2C(=O)CNC(=O)[C@@]2(C)[C@H]1c1ccccc1	·	·	·	·	·	-2	·	·
CCCNC(=S)N1CCN(Cc2ccc3c(c2)OCO3)CC1	0	55*	-6	-3	-9	-2	-6	11
C=CCOc1ccc(C2/C(=C(\O)c3ccc4c(c3)OCCO4)C(=O)C(=O)N2CCCN2CCOCC2)cc1 (centres undefined)	23	50*	16	-1	-9	6	3	-8
CCCCCn1c(C)c2c(OCC)cccc(=O)c2c1C	-7	54*	-1	2	1	·	-5	-27
CCn1cc(S(=O)(=O)Nc2cc(F)ccc2C)cn1	-9	59*	1	0	5	-11	-2	-1
Cn1cccc1/C=N/n1c(-c2ccco2)n[nH]c1=S	18	0	-6	1	-1	26	·	·
COC(=O)C1=C(O)/C(=C\c2ccc(CNS(=O)(=O)c3ccc(Cl)cc3)o2)N=C1C	-15	40*	-5	13	4	-6	14	-10
C=CCOC(=O)c1[nH]c2c(c1C)C(=O)CC(c1ccco1)C2 (centres undefined)	-15	39*	28	-12	19	0	-4	6
